{"source": "ChEMBL document CHEMBL1125403", "about": "“Hybrid cholecystokinin-A antagonists based on molecular modeling of lorglumide and L-364,718” (J Med Chem, 1992)", "data": [{"biological_target": "T1, Cholecystokinin receptor type A (Rattus norvegicus, UniProt P30551)", "T1 sequence (P30551 whole entry)": "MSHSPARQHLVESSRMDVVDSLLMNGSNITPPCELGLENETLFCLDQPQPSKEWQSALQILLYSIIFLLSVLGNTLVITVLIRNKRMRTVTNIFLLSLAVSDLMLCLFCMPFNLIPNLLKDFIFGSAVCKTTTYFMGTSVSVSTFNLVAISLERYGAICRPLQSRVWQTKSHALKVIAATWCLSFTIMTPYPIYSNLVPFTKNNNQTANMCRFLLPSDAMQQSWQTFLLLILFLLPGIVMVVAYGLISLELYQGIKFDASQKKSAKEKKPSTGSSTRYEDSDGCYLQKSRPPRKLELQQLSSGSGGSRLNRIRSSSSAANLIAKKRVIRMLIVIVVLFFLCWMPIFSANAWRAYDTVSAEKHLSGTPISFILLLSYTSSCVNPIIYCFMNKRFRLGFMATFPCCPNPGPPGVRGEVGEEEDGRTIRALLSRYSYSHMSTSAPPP", "assay": "Inhibition of [3H]L-364718 binding to cholecystokinin type A receptor in rat pancreas membranes", "type": "cell membranes, Membrane", "outline": "(§1)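 Male Wistar rat pancreas membranes, homogenized in 10 mM Hepes pH 7.4/5 mM MgCl2/130 mM NaCl, stored at -80 °C. GF/B filtration, scintillation counting. Nonspecific binding with 10 μM lorglumide. IC50 from pseudo-Hill plots, Ki by Cheng-Prusoff. Mean ± SEM of three experiments.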", "units": {"Ki": "nM"}, "values": [{"molecule": "Cc1cccc(NC(=O)NCC=C(c2ccccc2)c2ccccc2)c1", "Ki": 800}, {"molecule": "O=C(NCC=C1c2ccccc2CCc2ccccc21)Nc1ccc(Cl)cc1", "Ki": "> 4000"}, {"molecule": "O=C(NCC=C(c1ccccc1)c1ccccc1)c1ccc(Cl)cc1", "Ki": "> 2000"}, {"molecule": "O=C(NCC=C(c1ccccc1)c1ccccc1)c1ccc2ccccc2c1", "Ki": 450}, {"molecule": "CCCCCN(CCCCC)C(=O)[C@@H](CCC(=O)O)NC(=O)c1ccc(Cl)c(Cl)c1", "Ki": 49}, {"molecule": "O=C(NCC=C(c1ccccc1)c1ccccc1)c1ccc(Cl)c(Cl)c1", "Ki": 400}, {"molecule": "O=C(NCC=C(c1ccccc1)c1ccccc1)Nc1ccc(Cl)cc1", "Ki": 90}, {"molecule": "O=C(NCC=C(c1ccccc1)c1ccccc1)c1cccc2ccccc12", "Ki": 1000}]}, {"biological_target": "T1, Cholecystokinin receptor type A", "assay": "Compound was evaluated for its ability to inhibit [3H]L-364718 binding Cholecystokinin type A receptor in rat pancreas membranes", "type": "cell membranes, Membrane", "outline": "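Male Wistar rat pancreas membranes, homogenized in 10 mM Hepes pH 7.4/5 mM MgCl2/130 mM NaCl, stored at -80 °C. […] GF/B filtration, scintillation counting. Nonspecific binding with 10 μM lorglumide. IC50 from pseudo-Hill plots, Ki by Cheng-Prusoff. Mean ± SEM of three experiments.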", "units": {"Ki": "nM"}, "values": [{"molecule": "O=C(NCCC=C(c1ccccc1)c1ccccc1)c1cc2ccccc2[nH]1", "Ki": "> 2000"}]}, {"biological_target": "T1, Cholecystokinin receptor type A", "assay": "Displacement of [3H]L-364718 from Cholecystokinin type A receptor of rat pancreatic membranes", "type": "cell membranes, Membrane", "outline": "as §1", "units": {"Ki": "nM"}, "values": [{"molecule": "COc1ccc(C(=CCNC(=O)c2cc3ccccc3[nH]2)c2ccc(OC)cc2)cc1", "Ki": "> 4000"}, {"molecule": "O=C(NCC=C(c1ccccc1)c1ccccc1)c1cc2cccc3c2n1CCC3", "Ki": "> 2000"}, {"molecule": "O=C(NCC=C(c1ccccc1)c1ccccc1)c1cc2ccccc2[nH]1", "Ki": 340}, {"molecule": "O=C(NCC=C(c1ccccc1)c1ccccc1)c1ccc2ccccc2n1", "Ki": 470}, {"molecule": "O=C(NCC=C(c1ccccc1)c1ccccc1)c1cnc2ccccc2c1", "Ki": "> 2000"}, {"molecule": "O=C(NC/C=C/c1ccccc1)Nc1ccc(Cl)cc1", "Ki": "> 4000"}, {"molecule": "CCCCCC(=CCNC(=O)Nc1ccc(Cl)cc1)CCCCC", "Ki": 200}, {"molecule": "O=C(NCC=C(c1ccccc1)c1ccccc1)c1ccnc2ccccc12", "Ki": "> 2000"}, {"molecule": "O=C(NCCC=C(c1ccccc1)c1ccccc1)Nc1ccc(Cl)cc1", "Ki": 400}]}]}
